# Data reported in PubChem BioAssay.
# Activity calls are given as the source filed them.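 How the source made its calls, unless noted: active means fluorescence slope after compound addition differing from the mean of all screened samples at 99.7% confidence, in either direction; inactive means the rest.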
# How the values were obtained:
# [1] = inhibitors of TNFa-induced NFkB p65 translocation, primary screen, imaging, HUVEC, MLSMR starter and 10KST1 sets (AID 438;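 active means inhibition above 20% together with a positive visual image hit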;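 further: compound added about 3h40 before a 20 min TNFalpha stimulation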;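 on inhibition: signal is the nuclear over cytoplasmic p65 intensity ratio per well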); conditions: HUVEC TNFa-induced p65 nuclear translocation; cell count: measured here: nuclei count (cytotoxicity indicator), at 2.08 µM; inhibition: at 2 µM, stronger effect = higher value, 0% TNFa-plus-vehicle, 100% no-TNFa wells
# [2] = endothelial E-selectin expression blockers – imaging, HUVEC, immunofluorescence, MLSMR starter and 10KST1 sets, primary screen (AID 487;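 active means visually confirmed hit in the image check and inhibition above 20%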;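 on inhibition: signal is fraction of cell area covered by stained E-selectin grains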;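 on nuclei count: 100% = median nuclei count of all wells on the same plate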); conditions: HUVEC TNFalpha-induced E-selectin immunofluorescence imaging, at 2 µM; inhibition: stronger effect = higher value; nuclei count: measured here: cell number, toxicity
# [3] = Primary imaging screen for DUSP6 inhibitors that restore phospho-Erk in transfected HeLa cells, chemical complementation (AID 609;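 active means compounds giving at least 50% inhibition in the cell-based MKP-3 phosphatase rescue imaging test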;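 on inhibition: phospho-Erk level distribution per well compared with pooled transfected vehicle control wells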); conditions: HeLa MKP-3 transfected, phospho-Erk imaging KS statistic, at 10 µM, cells stimulated with TPA for 15 min
# [4] = target: Dual specificity protein phosphatase 6 (Homo sapiens) (UniProt Q16828); assay: as above; conditions: HeLa MKP-3 transfected, phospho-Erk imaging KS statistic; at 10 µM; stronger effect = higher value; cells stimulated with TPA for 15 min
# [5] = target: Voltage-gated potassium channel subunit beta-2 (Rattus norvegicus) (UniProt P62483); assay: inhibitors of rat Kvbeta2 reductase activity – biochemical, NADPH fluorescence, primary screen (AID 622;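 active means fluorescence slope higher than the sample average by over 3 SD, cut at about -0.22 in these data, passing the limit was not always enough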;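 further: slope of raw intensity against log time taken from 70 to 1610 s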); conditions: recombinant KvBeta, 4-cyanobenzaldehyde reduction, at 10 µM, stronger effect = higher value
# [6] = target: Voltage-gated potassium channel subunit beta-2 (Rattus norvegicus) (UniProt P62483); assay: enhancers of rat Kvbeta2 NADPH turnover – biochemical, NADPH fluorescence, primary screen (AID 623;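 active means NADPH fluorescence slope more negative than the mean of all samples by about 3 SD, 99.7% confidence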;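 further: fluorescence intensity change per second fitted from 20 to 320 s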); conditions: Recombinant KvBeta, NADPH fluorescence decrease slope, 10 min; at 10 µM; stronger effect = lower value
# [7] = target: Alpha-2C adrenergic receptor (Homo sapiens) (UniProt P18825); assay: compounds altering alpha2C-coupled GIRK flux – cell-based, HEK293 alpha2C/GIRK1/2, thallium flux, primary screen (AID 624); conditions: thallium flux BTC fluorescence, at 10 µM, actives lie on both sides;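 further: slope of fluorescence ratio to pre-addition baseline per second over 15 to 24 s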
# [8] = inhibitors of larval lipid processing in zebrafish, primary screen, whole organism, PED6 fluorescence, gall bladder and intestine (AID 686;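 active means a full or partial loss of lipid-probe fluorescence in the fish gall bladder, intestine or both, judged by eye; inactive means no fluorescence loss, or compound toxic to the fish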;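 further: larvae 5 to 7 days old with five fish per well; signal comes from phospholipase A2 cleavage of quenched PED6 carried via bile; overnight exposure to compound and PED6 before scoring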); conditions: Zebrafish larvae PED6 lipid processing, fluorescence scoring; screened at 20 µM (by protocol)
# How it was run: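 system = live zebrafish larvae aged 5-7 days, whole organism | probe or stimulus = ingested quenched lipid PED6 at 100 nM | doses = 20 µM single dose | timing = overnight exposure | detection = fluorescence microscopy with visual scoring of gall bladder and intestine | read-out = visual per-well fluorescence inhibition score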
# [9] = loss of swimming-algae plug formation – whole organism, Chlamydomonas reinhardtii, WT vs cilia-less mutant, absorbance, 96-well, primary screen (AID 463189;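 active means inhibition at or above 50% relative to wild type and mutant plate controls; inactive means inhibition below 50%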;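 further: 0% = wild type cc124 cells in DMSO and 100% = ciliumless bld1 mutant cells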); conditions: Chlamydomonas reinhardtii gravitaxis, OD600 absorbance, 2 days; at 10 µM; stronger effect = higher value
# [10] = measured here: cell density z-score
# [11] = measured here: nuclear c-Myc green intensity z-score
# [12] = measured here: nuclear pErk red intensity z-score, stronger effect = higher value
# Dual specificity protein phosphatase 6 (Homo sapiens), sequence (Q16828 whole entry, looked up): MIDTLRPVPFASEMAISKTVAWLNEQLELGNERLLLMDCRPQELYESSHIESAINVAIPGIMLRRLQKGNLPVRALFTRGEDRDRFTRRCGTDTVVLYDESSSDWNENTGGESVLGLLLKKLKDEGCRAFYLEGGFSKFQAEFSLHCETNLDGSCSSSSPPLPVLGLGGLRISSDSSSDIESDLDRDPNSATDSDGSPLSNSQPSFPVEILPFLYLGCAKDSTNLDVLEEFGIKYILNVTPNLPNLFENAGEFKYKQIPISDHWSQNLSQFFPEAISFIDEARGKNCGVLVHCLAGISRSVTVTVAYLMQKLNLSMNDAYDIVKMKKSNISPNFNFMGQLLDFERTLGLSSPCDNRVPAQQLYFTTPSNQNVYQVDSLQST
# Alpha-2C adrenergic receptor (Homo sapiens), sequence (P18825 whole entry, looked up): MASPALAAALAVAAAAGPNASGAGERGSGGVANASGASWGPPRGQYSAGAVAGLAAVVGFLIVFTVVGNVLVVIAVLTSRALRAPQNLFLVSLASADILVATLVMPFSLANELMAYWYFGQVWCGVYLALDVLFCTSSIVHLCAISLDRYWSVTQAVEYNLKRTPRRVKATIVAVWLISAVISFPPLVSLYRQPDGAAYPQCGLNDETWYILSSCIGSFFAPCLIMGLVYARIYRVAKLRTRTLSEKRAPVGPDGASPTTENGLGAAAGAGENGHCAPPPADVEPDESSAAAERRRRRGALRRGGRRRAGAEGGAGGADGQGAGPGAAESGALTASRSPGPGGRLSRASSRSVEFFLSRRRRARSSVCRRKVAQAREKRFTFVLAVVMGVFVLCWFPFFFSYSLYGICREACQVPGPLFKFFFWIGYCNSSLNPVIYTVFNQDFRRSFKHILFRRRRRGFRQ
# Voltage-gated potassium channel subunit beta-2 (Rattus norvegicus), sequence (P62483 whole entry, looked up): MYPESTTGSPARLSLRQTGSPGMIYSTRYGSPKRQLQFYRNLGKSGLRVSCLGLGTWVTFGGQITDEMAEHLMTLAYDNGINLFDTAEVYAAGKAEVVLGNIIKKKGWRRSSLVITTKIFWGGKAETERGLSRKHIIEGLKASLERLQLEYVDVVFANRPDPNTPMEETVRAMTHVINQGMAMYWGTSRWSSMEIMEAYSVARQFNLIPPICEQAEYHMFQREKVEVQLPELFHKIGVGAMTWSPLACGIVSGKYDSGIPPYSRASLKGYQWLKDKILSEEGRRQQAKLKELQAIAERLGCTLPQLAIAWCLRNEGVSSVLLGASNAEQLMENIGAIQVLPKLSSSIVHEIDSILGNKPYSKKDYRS
SMILES,cell count [1],inhibition [1],inhibition [2],nuclei count [2] [%],"z-score [3, 10]","z-score [3, 11]","z-score [3, 12]",inhibition [4],fluorescence slope [5],NADPH fluorescence slope [6],slope [7],outcome [8],inhibition [9]
CC1CN(C2CCN(S(=O)(=O)c3ccc4ccccc4c3)CC2)CC(C)O1 (stereo not drawn),396,-19.4% (inactive),-273% (inactive),173,0.701,-1.69,1.26,-0.159% (inactive),-0.389 (inactive),-3.5e-05 (inactive),0.00656 (inactive),inactive,110% (active)
CCN(CC)S(=O)(=O)c1ccc2c(c1)c(C(=O)O)cn2C,435,-15.2% (inactive),-25.4% (inactive),114,0.944,-0.275,-1.67,24.4% (inactive),-0.568 (inactive),-6e-05 (inactive),0.00489 (inactive),inactive,22.9% (inactive)
CC(=O)N[C@H]1C[C@@H]1c1ccccc1,404,-8.9% (inactive),0.6% (inactive),103,0.812,-0.111,-1.93,6.04% (inactive),-0.4 (inactive),3.1e-05 (inactive),0.00883 (inactive),inactive,-14.5% (inactive)
Cc1nc2sc3c(NCc4ccco4)ncnc3c2c2c1COC(C)(C)C2,595,-11% (inactive),-84.2% (inactive),181,-1.22,-0.424,1.05,-2.69% (inactive),-0.373 (inactive),-3e-05 (inactive),0.00585 (inactive),inactive,45.7% (inactive)
CC(C)CC(NC(=O)OC(C)(C)C)C(=O)NCc1ccccc1 (stereo not drawn),626,-12.9% (inactive),-28.9% (inactive),156,1.56,-1.58,0.0751,5.57% (inactive),-0.475 (inactive),-0.000315 (inactive),0.00412 (inactive),inactive,1.86% (inactive)
CN1C(=O)C2(N=c3ccccc3=N2)c2ccccc21,527,-4.5% (inactive),-152% (inactive),209,-0.677,0.303,0.421,7.73% (inactive),-0.482 (inactive),-4.4e-05 (inactive),0.00491 (inactive),inactive,9.55% (inactive)
CCCCNC(=O)c1c(N)n(/N=C/c2cccnc2)c2nc3ccccc3nc12,474,4.9% (inactive),-130% (inactive),139,1.68,-0.352,0.256,24.5% (inactive),-0.456 (inactive),5.4e-07 (inactive),0.0052 (inactive),inactive,29% (inactive)
Nc1ccc(Cl)cc1/C(=N/O)c1ccccc1,337,-13.8% (inactive),-23% (inactive),65.2,0.198,0.536,-0.0149,1.75% (inactive),-0.451 (inactive),9e-06 (inactive),0.00461 (inactive),inactive,16.2% (inactive)
COc1ccc(Cl)cc1N=Cc1c(O)cc(C)oc1=O,347,-4.9% (inactive),-136% (inactive),189,0.57,-0.693,0.874,12.3% (inactive),-0.415 (inactive),-0.0002 (inactive),0.00387 (inactive),inactive,16.9% (inactive)
Cc1ccc2[nH]c3c(c2c1)CCCC3C(N)=O (stereo not drawn),548,-27.5% (inactive),-103% (inactive),183,-1.12,0.929,-1.27,-16.8% (inactive),-0.508 (inactive),-2.9e-05 (inactive),0.00527 (inactive),inactive,3.14% (inactive)
COC(=O)CCc1c(C)[nH]c(C(=O)OCc2ccccc2)c1C,596,-4.1% (inactive),-34% (inactive),179,-1.2,-0.0699,0.772,-5.89% (inactive),-0.487 (inactive),-0.00013 (inactive),0.00445 (inactive),inactive,-0.974% (inactive)
CCOC(=O)C(c1ccccc1)N1CCN(c2ccc(OC)cc2)CC1 (stereo not drawn),365,-5.2% (inactive),-72.8% (inactive),146,-0.336,-0.989,-1.39,11.4% (inactive),-0.422 (inactive),-0.000118 (inactive),0.00552 (inactive),inactive,-10% (inactive)
O=S1(=O)C[C@@H](N2CCOCC2)[C@H](N2CCOCC2)C1,513,3.1% (inactive),-110% (inactive),133,-0.578,0.935,0.179,-3.5% (inactive),-0.462 (inactive),-7.3e-05 (inactive),0.00558 (inactive),inactive,3.28% (inactive)
CCOC(=O)CSc1nnc2n(C3CCCCC3)c(=O)c3c4c(sc3n12)CCCC4,650,-11.4% (inactive),-104% (inactive),146,-1.05,-0.745,-0.835,1.75% (inactive),-0.533 (inactive),-0.0001 (inactive),0.00612 (inactive),inactive,-1.33% (inactive)
O=C1C(=O)N(CCN2CCOCC2)C(c2ccccn2)/C1=C(/O)c1ccc(F)cc1 (stereo not drawn),368,-5.8% (inactive),-3.3% (inactive),124,-0.169,0.443,-0.876,3.66% (inactive),-0.392 (inactive),-5.6e-05 (inactive),0.00569 (inactive),inactive,38.7% (inactive)
CN1CCc2c(sc3ncn4nc(-c5ccccc5O)nc4c23)C1,519,-12.5% (inactive),-51.6% (inactive),125,0.947,-1.25,0.576,9.39% (inactive),-0.472 (inactive),-0.000226 (inactive),0.00542 (inactive),inactive,87% (active)
CCN(CC)CCNC(=O)c1ccccc1N,521,-17.4% (inactive),-314% (inactive),187,0.845,0.248,0.636,-8.95% (inactive),-0.463 (inactive),-0.000132 (inactive),0.00488 (inactive),inactive,-5.26% (inactive)
CC1(C)Cc2c(sc3ncn4nnnc4c23)CO1,685,-0.9% (inactive),-182% (inactive),180,1.78,-1.07,0.925,13.2% (inactive),-0.522 (inactive),-3.9e-05 (inactive),0.00539 (inactive),inactive,9.27% (inactive)
COCCOC(=O)C1=C(C)OC(N)=C(C#N)C1c1ccco1 (stereo not drawn),364,-7.8% (inactive),-269% (inactive),165,-0.623,-0.763,1.29,-13.5% (inactive),-0.406 (inactive),-4.7e-05 (inactive),0.00481 (inactive),inactive,20.2% (inactive)
CCC1(C)Cc2ccccc2-c2nc(NCCO)n(-c3ccccc3)c(=O)c21 (stereo not drawn),467,0.9% (inactive),-104% (inactive),137,-0.977,0.92,0.687,-14% (inactive),-0.0137 (active),6.5e-06 (inactive),0.00569 (inactive),inactive,-9.34% (inactive)
COc1ccc(OC)c2c(N)c(C#N)c(C(F)(F)C(F)(F)F)nc12,295,-8.5% (inactive),9% (inactive),85.5,1,-1.13,-0.419,21% (inactive),-0.402 (inactive),-3.3e-05 (inactive),0.00519 (inactive),inactive,-13.9% (inactive)
